# Data from PubChem BioAssay.
# Calls of active or inactive are those of the source.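 Rule for the calls, unless noted: active = fluorescence slope after compound addition differing from the mean of all screened samples at 99.7% confidence, in either direction; inactive = the rest.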
# Tests used:
# [1] = inhibitors of TNFa-induced NFkB p65 translocation, primary screen, imaging, HUVEC, MLSMR starter and 10KST1 sets (AID 438;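 active = inhibition above 20% together with a positive visual image hit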;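 note: compound added about 3h40 before a 20 min TNFalpha stimulation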;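 for inhibition: signal is the nuclear over cytoplasmic p65 intensity ratio per well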); conditions: HUVEC TNFa-induced p65 nuclear translocation; cell count: measured here: nuclei count (cytotoxicity indicator), at 2.08 µM; inhibition: at 2 µM, stronger effect = higher value, 0% TNFa-plus-vehicle, 100% no-TNFa wells
# [2] = reduction of polyQ htt aggregates in cells – imaging, exon1htt(103Q)mCFP cells, high-content imaging, primary screen (AID 483;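 active = visual image review flags a hit and inhibition of aggregation exceeds 20%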;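 note: compound exposure lasted 3 days before fixation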;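 for nuclei count: percent of the per-plate median nuclei count of sample wells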); conditions: exon1htt(103Q)mCFP cell line, aggregate imaging, at 2 µM; inhibition of aggregation: stronger effect = higher value; nuclei count: measured here: cell count, toxicity
# [3] = endothelial E-selectin expression blockers – imaging, HUVEC, immunofluorescence, MLSMR starter and 10KST1 sets, primary screen (AID 487;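 active = visually confirmed hit in the image check and inhibition above 20%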;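 for inhibition: signal is fraction of cell area covered by stained E-selectin grains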;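 for nuclei count: 100% = median nuclei count of all wells on the same plate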); conditions: HUVEC TNFalpha-induced E-selectin immunofluorescence imaging, at 2 µM; inhibition: stronger effect = higher value; nuclei count: measured here: cell number, toxicity
# [4] = biological target: Voltage-gated potassium channel subunit beta-2 (Rattus norvegicus) (UniProt P62483); assay: inhibitors of rat Kvbeta2 reductase activity – biochemical, NADPH fluorescence, primary screen (AID 622;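 active = fluorescence slope higher than the sample average by over 3 SD, cut at about -0.22 in these data, passing the limit was not always enough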;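 note: slope of raw intensity against log time taken from 70 to 1610 s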); conditions: recombinant KvBeta, 4-cyanobenzaldehyde reduction, at 10 µM, stronger effect = higher value
# [5] = biological target: Voltage-gated potassium channel subunit beta-2 (Rattus norvegicus) (UniProt P62483); assay: enhancers of rat Kvbeta2 NADPH turnover – biochemical, NADPH fluorescence, primary screen (AID 623;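 active = NADPH fluorescence slope more negative than the mean of all samples by about 3 SD, 99.7% confidence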;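 note: fluorescence intensity change per second fitted from 20 to 320 s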); conditions: Recombinant KvBeta, NADPH fluorescence decrease slope, 10 min; at 10 µM; stronger effect = lower value
# [6] = biological target: Alpha-2C adrenergic receptor (Homo sapiens) (UniProt P18825); assay: compounds altering alpha2C-coupled GIRK flux – cell-based, HEK293 alpha2C/GIRK1/2, thallium flux, primary screen (AID 624); conditions: thallium flux BTC fluorescence, at 10 µM, actives lie on both sides;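 note: slope of fluorescence ratio to pre-addition baseline per second over 15 to 24 s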
# [7] = inhibitors of larval lipid processing in zebrafish, primary screen, whole organism, PED6 fluorescence, gall bladder and intestine (AID 686;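 active = a full or partial loss of lipid-probe fluorescence in the fish gall bladder, intestine or both, judged by eye; inactive = no fluorescence loss, or compound toxic to the fish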;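 note: larvae 5 to 7 days old with five fish per well; signal comes from phospholipase A2 cleavage of quenched PED6 carried via bile; overnight exposure to compound and PED6 before scoring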); conditions: Zebrafish larvae PED6 lipid processing, fluorescence scoring; screened at 20 µM (by protocol)
# Outline: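 System: live zebrafish larvae aged 5-7 days, whole organism; measure: graded gall bladder and intestinal fluorescence inhibition per well; incubation: overnight exposure; reagent: ingested quenched lipid PED6 at 100 nM; signal: By-eye fluorescence microscopy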
# [8] = blockers of RIG-like receptor reporter activation – cell-based, Sendai virus stimulus, luciferase, 10K MLSCN set, TLR/RLR signaling modifier project, primary screen (AID 602276;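 active = inhibition at or above 50% at 10 µM; inactive = inhibition below 50%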;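 note: firefly luciferase from ISG56 promoter only with Renilla not read in this screen; 0% = Sendai virus plus DMSO and 100% = medium plus DMSO without virus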); conditions: HEK293 RL24 IRF3 luciferase reporter, at 10 µM, stronger effect = higher value
# [9] = TLR3 IRF3 reporter activation blockers – cell-based, poly I:C stimulus, luciferase, 10K MLSCN set, primary screen (AID 602277;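 active = inhibition of the reporter signal at or above 50%; inactive = inhibition below 50%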); conditions: HEK293-TLR3 RL24 IRF3 luciferase reporter, at 10 µM, stronger effect = higher value
# Sequence of Voltage-gated potassium channel subunit beta-2 (Rattus norvegicus) (P62483 whole entry, looked up): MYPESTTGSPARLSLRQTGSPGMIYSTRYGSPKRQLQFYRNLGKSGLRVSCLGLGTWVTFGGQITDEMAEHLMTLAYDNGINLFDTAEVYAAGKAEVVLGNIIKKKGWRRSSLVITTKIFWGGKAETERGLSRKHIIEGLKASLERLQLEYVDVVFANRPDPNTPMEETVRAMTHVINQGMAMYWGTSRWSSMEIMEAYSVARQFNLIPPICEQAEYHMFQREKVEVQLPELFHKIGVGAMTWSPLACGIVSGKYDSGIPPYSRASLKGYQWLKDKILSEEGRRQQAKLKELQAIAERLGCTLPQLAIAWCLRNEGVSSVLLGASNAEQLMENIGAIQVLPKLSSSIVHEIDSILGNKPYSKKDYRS
# Sequence of Alpha-2C adrenergic receptor (Homo sapiens) (P18825 whole entry, looked up): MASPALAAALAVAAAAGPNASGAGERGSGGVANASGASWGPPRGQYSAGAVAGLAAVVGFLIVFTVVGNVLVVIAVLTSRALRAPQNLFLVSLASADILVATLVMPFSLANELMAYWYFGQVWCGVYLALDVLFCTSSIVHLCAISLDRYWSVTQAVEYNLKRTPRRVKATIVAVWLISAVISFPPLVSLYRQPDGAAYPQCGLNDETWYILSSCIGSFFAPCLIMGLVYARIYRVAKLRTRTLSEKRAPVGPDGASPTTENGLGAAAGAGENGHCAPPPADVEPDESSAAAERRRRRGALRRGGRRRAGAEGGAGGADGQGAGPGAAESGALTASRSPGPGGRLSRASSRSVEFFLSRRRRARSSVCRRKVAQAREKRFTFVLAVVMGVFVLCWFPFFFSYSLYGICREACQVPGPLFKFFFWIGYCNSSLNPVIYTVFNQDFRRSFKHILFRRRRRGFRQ
Structure (SMILES),cell count [1],inhibition [1],inhibition of aggregation [2],nuclei count [2],inhibition [3],nuclei count [3],fluorescence slope [4],NADPH fluorescence slope [5],slope [6],outcome [7],inhibition [8],inhibition [9]
COc1ccc(-c2noc(CSc3nc4ccccc4c(=O)n3-c3ccccc3)n2)cc1OC,498,-1.8% (inactive),12.7% (inactive),96.7%,-114% (inactive),128%,-0.412 (inactive),-4.5e-05 (inactive),0.0108 (active),inactive,23.5% (inactive),26.1% (inactive)
O=C(O)C1CCCCC1C(=O)Nc1ccccn1 (stereo not given),475,-7.1% (inactive),-2.7% (inactive),109%,18.5% (inactive),83.2%,-0.445 (inactive),-5e-05 (inactive),0.00502 (inactive),inactive,7.72% (inactive),0.963% (inactive)
O=C(COC(=O)c1ccccc1C(=O)c1ccccc1)c1ccco1,327,7.4% (inactive),-2.3% (inactive),89.2%,4% (inactive),113%,-0.501 (inactive),2.4e-06 (inactive),0.00441 (inactive),inactive,-5.98% (inactive),2.21% (inactive)
CN/C=C1\C(=O)C(C)(C)Oc2ccc3ccc(=O)oc3c21,544,-12.4% (inactive),-24.8% (inactive),101%,-38.4% (inactive),129%,-0.384 (inactive),-2.1e-05 (inactive),0.00506 (inactive),inactive,8.59% (inactive),8.49% (inactive)
Cc1nc(C)n(C(C)CC(=O)O)n1 (stereo not given),635,0.7% (inactive),53.1% (active),90.8%,-147% (inactive),115%,-0.386 (inactive),-4.4e-05 (inactive),0.00496 (inactive),inactive,5.03% (inactive),7.13% (inactive)
CCCN1Cc2cccc(C(=O)NC3CCCC3)c2C1=O,653,0.7% (inactive),14% (inactive),95.2%,-62.4% (inactive),101%,-0.349 (inactive),-6.1e-05 (inactive),0.0059 (inactive),inactive,11.8% (inactive),22.8% (inactive)
CCCn1nnc(NCc2ccc(OCc3cccs3)c(OC)c2)n1,226,-5.8% (inactive),7.5% (inactive),90%,-51.4% (inactive),99%,-0.467 (inactive),-3.7e-05 (inactive),0.00561 (inactive),inactive,8.88% (inactive),6.19% (inactive)
Cc1nc2ccccc2c(=O)n1NC(=O)Nc1ccccc1,592,0% (inactive),17.7% (inactive),83.8%,-41.3% (inactive),97.5%,-0.359 (inactive),-2.7e-05 (inactive),0.00703 (inactive),inactive,12.6% (inactive),-4.39% (inactive)
COc1ccc(CN(C(=O)CN2C(=O)COc3ccccc32)C2CCCC2)c(OC)c1,658,-3.5% (inactive),-4.6% (inactive),102%,4.9% (inactive),104%,-0.435 (inactive),-6.2e-05 (inactive),0.00491 (inactive),inactive,21.9% (inactive),26.4% (inactive)
O=C(Nc1ccc2c(c1)OCCO2)C1CCN(C(=O)c2ccc(F)cc2)CC1,397,4.1% (inactive),-5.3% (inactive),96.2%,-14% (inactive),117%,-0.368 (inactive),-7.6e-05 (inactive),0.00511 (inactive),inactive,-6.3% (inactive),-44.3% (inactive)
COc1cc(CC(=O)Oc2ccc3c(c2)OCO3)cc(OC)c1OC,469,1.1% (inactive),-5.8% (inactive),112%,-79.4% (inactive),101%,-0.392 (inactive),-5.2e-05 (inactive),0.00391 (inactive),inactive,2.88% (inactive),99% (active)
COc1ccccc1NC(=O)NCc1ccc2c(c1)OCO2,361,-9.8% (inactive),25.8% (inactive),97%,37.9% (inactive),78.8%,-0.341 (inactive),-2.6e-05 (inactive),0.0055 (inactive),inactive,10.7% (inactive),17.5% (inactive)
O=C(O)CCc1ccc(-c2cccs2)n1NC(=O)c1ccccc1Br,338,-5.2% (inactive),2.7% (inactive),94.1%,-46.9% (inactive),115%,-0.416 (inactive),-5.2e-05 (inactive),0.0044 (inactive),inactive,19.5% (inactive),14.2% (inactive)
Cc1ccc(-c2nn[nH]n2)cc1,334,-7.1% (inactive),-16.2% (inactive),117%,-4.4% (inactive),123%,-0.474 (inactive),-3.8e-05 (inactive),0.00429 (inactive),inactive,4.2% (inactive),10.7% (inactive)
COc1ccccc1NC(=O)N(Cc1ccco1)Cc1cc2c(C)ccc(C)c2[nH]c1=O,722,-11.9% (inactive),2.5% (inactive),98.7%,-13.2% (inactive),100%,-0.463 (inactive),-4.7e-05 (inactive),0.00639 (inactive),inactive,12.5% (inactive),5.06% (inactive)
O=C(Nc1cc(C(F)(F)F)ccc1N1CCCC1)c1ccc2c(c1)OCO2,215,6.7% (inactive),16.7% (inactive),84.5%,-54.9% (inactive),103%,-0.461 (inactive),-2e-05 (inactive),0.00354 (inactive),inactive,13% (inactive),24.5% (inactive)
O=c1c2cnn(-c3ccccc3)c2ncn1/N=C/c1ccncc1,476,-7.8% (inactive),3.3% (inactive),119%,-71.4% (inactive),108%,-0.378 (inactive),-5.9e-05 (inactive),0.00444 (inactive),inactive,11.6% (inactive),11.3% (inactive)
C=CCn1c(SCC(=O)Nc2ccc3c(c2)OCO3)nc2ccccc2c1=O,388,-0.4% (inactive),1.9% (inactive),96.8%,37.8% (inactive),90.6%,-0.429 (inactive),-3.8e-05 (inactive),0.00549 (inactive),inactive,15.8% (inactive),14.8% (inactive)
Cc1ccc(S(=O)(=O)N2CCN(c3nc(C)nc4sc(C)c(C)c34)CC2)cc1,345,10.5% (inactive),-6.6% (inactive),110%,-191% (inactive),108%,-0.387 (inactive),-5.6e-05 (inactive),0.0062 (inactive),inactive,5.42% (inactive),4.33% (inactive)
CCOC(=O)n1c(=O)oc2cc(S(=O)(=O)N3CCCCC3)ccc21,419,14.8% (inactive),-1% (inactive),103%,35.2% (inactive),81.5%,-0.294 (inactive),-1.1e-05 (inactive),0.00583 (inactive),inactive,8.09% (inactive),16.3% (inactive)
COc1ccc(OCCOC(=O)c2cccc(-n3cnnn3)c2)cc1,289,4.4% (inactive),8.2% (inactive),92.8%,-5.5% (inactive),112%,-0.462 (inactive),-4.8e-05 (inactive),0.00521 (inactive),inactive,-2.23% (inactive),-15.7% (inactive)
COC(=O)c1ccc(NC(=O)C2C3CCC(C3)C2C(=O)O)cc1 (stereo not given),416,2.5% (inactive),0% (inactive),89.6%,52.5% (inactive),103%,-0.39 (inactive),-1.7e-05 (inactive),0.00477 (inactive),inactive,-12.2% (inactive),-15.9% (inactive)
COc1ccc(C(=O)CSc2nnc(-c3ccc(C)cc3)o2)cc1,419,11.2% (inactive),-14.9% (inactive),109%,-69.4% (inactive),112%,-0.371 (inactive),-1.3e-05 (inactive),0.00862 (inactive),inactive,-16.3% (inactive),-18.5% (inactive)
CCn1c(=N)n(CC(=O)c2ccco2)c2ccccc21,407,-11.8% (inactive),22.6% (inactive),68%,52.9% (active),83.4%,-0.391 (inactive),-5.5e-05 (inactive),0.00452 (inactive),inactive,4.56% (inactive),2.85% (inactive)
COc1ccc(NC(=O)CC2CCCCC2)cc1OC,258,-5.5% (inactive),-4.8% (inactive),91.1%,-69.1% (inactive),99.7%,-0.356 (inactive),-2.3e-05 (inactive),0.00718 (inactive),inactive,-6.37% (inactive),-23% (inactive)
